hiPSC survival = hiPSC single-cell survival enhancement. ATPlite luminescence; 100% = ROCK inhibitor wells, 0% = DMSO. survival enhancement, % at 20 µM. actives 0.044% (n = 360,000). AID 602274; in the data active means survival enhancement above about 18%;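 further: cells exposed to compounds for 16 hours before the ATP read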
DAGLB inh = blocks human DAGLB lipase activity. inhibition, % at 5.17 µM. AID 504411. Q8NCG7. actives 0.059% (n = 340,000). HEK293T DAGLB membrane lysate, EnzChek fluorogenic substrate; in the data active means inhibition above about 34%;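 further: 0% = enzyme with vehicle and 100% = wells lacking enzyme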
Target sequence (Q8NCG7 whole entry, looked up): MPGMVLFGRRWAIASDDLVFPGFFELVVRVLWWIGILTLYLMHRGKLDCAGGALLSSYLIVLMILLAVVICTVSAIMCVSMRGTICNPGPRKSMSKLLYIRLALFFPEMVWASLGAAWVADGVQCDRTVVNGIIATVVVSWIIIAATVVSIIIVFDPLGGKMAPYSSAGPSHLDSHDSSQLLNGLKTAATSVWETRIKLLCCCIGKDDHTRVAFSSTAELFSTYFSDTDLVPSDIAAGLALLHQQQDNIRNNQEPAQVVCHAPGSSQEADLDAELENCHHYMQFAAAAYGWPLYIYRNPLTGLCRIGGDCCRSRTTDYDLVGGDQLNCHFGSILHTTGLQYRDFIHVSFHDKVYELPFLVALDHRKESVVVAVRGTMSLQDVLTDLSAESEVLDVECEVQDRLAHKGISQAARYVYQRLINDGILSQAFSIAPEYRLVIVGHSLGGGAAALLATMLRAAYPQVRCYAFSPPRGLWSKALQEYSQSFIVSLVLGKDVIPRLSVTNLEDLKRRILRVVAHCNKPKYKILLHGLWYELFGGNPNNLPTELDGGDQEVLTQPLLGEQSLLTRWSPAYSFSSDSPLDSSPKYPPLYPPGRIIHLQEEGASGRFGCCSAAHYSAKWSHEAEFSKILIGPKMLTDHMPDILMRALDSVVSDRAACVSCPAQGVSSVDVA
Cneo AK release = causes C. neoformans cell lysis | actives 0.2% (n = 360,000) | adenylate kinase release luminescence, 4 h; normalised: neutral wells 0, clomiphene wells 100 | lysis activity, % at 15 µM;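 active means mean lysis activity across replicates of at least 80%, whatever share of replicates individually reach that level; inactive means mean lysis activity below 80%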
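Material – log-phase Cryptococcus neoformans yeast cells · Input – 5 × 10^6 yeast cells/mL · Medium – fresh YPD growth medium · Doses – single compound concentration per well · Timing – static 4 h at 37 °C with compound, 1 h detection · Detection – adenylate kinase release luminescence · Read-out – signal increase indicating cell lysis · Control set – Clomiphene as positive lysis control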
SKN-1 inh = blocks SKN-1 activity in C. elegans. C. elegans VP596 Pgst-4::GFP/RFP ratio, acrylamide-induced, 24 h. inhibition, % at 21.8 µM. actives 0.49% (n = 360,000);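 active means interference check ratio from 0.5 to 1.5 plus GFP to RFP signal ratio inhibition reaching or exceeding a fixed threshold, cut at about 30% in these data, passing the limit was not always enough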
Ecoli rRNA inh = selective bacterial rRNA inhibition in E. coli | E. coli WT GFP vs humanized-ribosome RFP mutants, fluorescence, 24 h; stronger effect = lower value; DMSO median 0, no signal -100 | GFP signal change (wild-type ribosome), % (concentration not given with the values) | actives 1.6% (n = 350,000) | AID 720706;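 active means significant combined selectivity score with lowered wild-type GFP, culture density cut under 30%, mutant RFP and density less affected; inactive means any of these conditions unmet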
MT1-MMP act inh = MT1-MMP (human) activation inhibition | P50281 | HT1080 RFP-PRO-GFP cells, GFP/RFP ratio fluorescence, overnight; percent of plate control window, DMSO zero | GFP/RFP ratio change, % at 20 µM | actives 0.061% (n = 360,000) | AID 651647;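 active means GFP/RFP ratio change of at least 30% with cell ATP level not reduced by more than half and red fluorescence within 50% of control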
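Material: RFP-PRO-GFP reporter HT1080 cells. Dosing: single-point 20 µM compound, 1% DMSO. Controls: DMSO and RFP-L50D-GFP cell wells. Timing: cells overnight before dosing, compound overnight, 37 °C, 5% CO2. Measure: GFP/RFP fluorescence ratio.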
Active calls of the source: *. Compounds with a hit are over-represented: about 1.8% of the library has one in this group of screens.

Results for O=C(CN1C(=O)NC2(CCCc3ccccc32)C1=O)c1ccc(Br)cc1 (stereo not drawn) ?
hiPSC survival: 0; DAGLB inh: -1; Cneo AK release: -2; SKN-1 inh: -8; Ecoli rRNA inh: -36*; MT1-MMP act inh: -1

What do the screens show for `CCCC#Cc1ccc2c(c1)O[C@@H](CN(C)CC1CCOCC1)[C@@H](C)CN([C@@H](C)CO)S2(=O)=O`?
Cneo AK release: 19; Ecoli rRNA inh: 4

What do the screens show for `CC(C)(C)S(=O)N1Cc2cc(C(=O)O)nc(-c3cccc(C#CCC4CCCC4)c3)c2[C@@H]1CCO` (stereo partly drawn)?
Ecoli rRNA inh: -4

Results for CCCNC(=O)N(C)C[C@@H]1Oc2ncc(C#CC3CCCCC3)cc2C(=O)N([C@H](C)CO)C[C@@H]1C ?
Cneo AK release: 106*; Ecoli rRNA inh: 2

What do the screens show for `CC(C)(C)OC(=O)NOCC(=O)N(Cc1ccccc1)CC(O)COc1ccccc1` (stereo not drawn)?
hiPSC survival: -2; DAGLB inh: 3; Cneo AK release: 2; SKN-1 inh: 15; Ecoli rRNA inh: -18*; MT1-MMP act inh: 7

Results for CCCNC(=O)C[C@H]1C[C@H]2c3cc(NC(=O)NC4CCCC4)ccc3O[C@H]2[C@@H](CO)O1 ?
Cneo AK release: -2; Ecoli rRNA inh: 3

How did COc1ccc(/C=N/NC(=S)N[C@H]2CC3CCC2C3)cc1 (stereo partly drawn) do in these assays?
hiPSC survival: 0; Cneo AK release: 9; SKN-1 inh: 8; Ecoli rRNA inh: -3; MT1-MMP act inh: -1

How did CC[C@]1(C(=O)OC)[C@H]2C(=O)N(Cc3ccccc3)C(=O)[C@H]2[C@H]2CN=C(SCc3ccc(C)cc3)N21 do in these assays?
hiPSC survival: 1; DAGLB inh: -5; Cneo AK release: 2; SKN-1 inh: 4; Ecoli rRNA inh: -35; MT1-MMP act inh: 3

How did COc1cccc(C(=O)Nc2ccc3c(c2)C(=O)N(C)[C@H]2CC[C@H](CC(=O)NCC4CC4)O[C@H]2CO3)c1 do in these assays?
Cneo AK release: -2; Ecoli rRNA inh: -1

Results for Cc1cc(C)cc(NC(=S)N2CCN(c3ccccn3)CC2)c1 ?
hiPSC survival: 1; DAGLB inh: 0; Cneo AK release: 1; SKN-1 inh: 11; Ecoli rRNA inh: -22*; MT1-MMP act inh: 1

How did CCOc1ccccc1NC(=O)CSc1nnnn1Cc1ccccc1 do in these assays?
hiPSC survival: -2; DAGLB inh: -4; Cneo AK release: 3; SKN-1 inh: 18; MT1-MMP act inh: 1

Results for COc1ccc(NC(=O)N2C[C@@H]3N[C@H](C2)[C@@H]3c2ccc(-c3ccc(OC)cc3)cc2)cc1 ?
Ecoli rRNA inh: -17

How did NNc1nc2sc3c(c2c(=O)n1Cc1ccccc1)CCC3 do in these assays?
hiPSC survival: 1; DAGLB inh: 0; Cneo AK release: 0; SKN-1 inh: 21; Ecoli rRNA inh: -34*; MT1-MMP act inh: 3

Results for C[C@H]1CN([C@@H](C)CO)C(=O)c2cc(NS(=O)(=O)c3ccccc3)ccc2O[C@@H]1CN(C)S(=O)(=O)c1ccccc1 ?
Cneo AK release: 2; Ecoli rRNA inh: -2

Results for COc1cccc(/C=N/NC(=O)N/N=C/c2cccc(OC)c2O)c1O ?
hiPSC survival: 0; DAGLB inh: -2; Cneo AK release: 0; SKN-1 inh: 10; Ecoli rRNA inh: -31*; MT1-MMP act inh: 5

What do the screens show for `O=C(O)c1c(-n2cccc2)sc2c1CCCC2`?
hiPSC survival: -1; DAGLB inh: 0; SKN-1 inh: 6; Ecoli rRNA inh: -44*; MT1-MMP act inh: 1

What do the screens show for `CSCCCNC(=S)N1CCN(c2ccc(C(C)=O)cc2)CC1`?
hiPSC survival: 0; DAGLB inh: 2; Cneo AK release: -1; SKN-1 inh: 5; Ecoli rRNA inh: -7; MT1-MMP act inh: 4

What do the screens show for `CCN=c1scc(-c2ccccc2)n1/N=C/c1ccccn1`?
hiPSC survival: -6; DAGLB inh: -13; SKN-1 inh: 44*; MT1-MMP act inh: -1

Results for O=c1c2ccccc2c(-c2ccccc2)nn1-c1cc(Cl)ccc1[N+](=O)[O-] ?
hiPSC survival: 4; DAGLB inh: -7; Cneo AK release: 0; SKN-1 inh: 17; MT1-MMP act inh: -4

Results for COc1ccc(C(=O)NC(=S)NCc2ccccc2)cc1OC ?
hiPSC survival: 2; DAGLB inh: -5; Cneo AK release: 12; SKN-1 inh: 10; Ecoli rRNA inh: -9; MT1-MMP act inh: -2

How did NC(=O)CC(NC(=O)c1ccccc1)c1ccc(NCCc2cccc(F)c2)c([N+](=O)[O-])c1 (stereo not drawn) do in these assays?
hiPSC survival: 1; DAGLB inh: 14; Cneo AK release: 4; SKN-1 inh: -2; Ecoli rRNA inh: 14; MT1-MMP act inh: 6

How did Nc1cccc(-c2cn3cc(C(F)(F)F)cc(Cl)c3n2)c1 do in these assays?
hiPSC survival: -2; DAGLB inh: 3; Cneo AK release: -2; SKN-1 inh: -22; MT1-MMP act inh: 7

How did O=C(N/N=C/c1cn(-c2ccccc2)nc1-c1cccnc1)c1cccnc1 do in these assays?
hiPSC survival: 1; DAGLB inh: -10; SKN-1 inh: 0; Ecoli rRNA inh: 3; MT1-MMP act inh: 0

What do the screens show for `Cc1nonc1OC(C)CNc1ccc([N+](=O)[O-])cc1` (stereo not drawn)?
hiPSC survival: 1; DAGLB inh: -2; Cneo AK release: -1; SKN-1 inh: 36*; MT1-MMP act inh: 7

What do the screens show for `Oc1ccccc1/C=N/NC(=S)NC1CC2C=CC1C2` (stereo not drawn)?
hiPSC survival: 0; DAGLB inh: 6; SKN-1 inh: -13; Ecoli rRNA inh: -39*; MT1-MMP act inh: 3

How did O=c1[nH]c(SCc2ccccc2Cl)nc2[nH]ncc12 do in these assays?
hiPSC survival: -1; DAGLB inh: -2; SKN-1 inh: -10; Ecoli rRNA inh: -1; MT1-MMP act inh: -1

How did CCNC(=S)N(CCc1c(C)[nH]c2ccc(F)cc12)Cc1cccnc1 do in these assays?
hiPSC survival: 0; DAGLB inh: 3; Cneo AK release: 6; SKN-1 inh: 15; Ecoli rRNA inh: -27*; MT1-MMP act inh: -1

Results for CO[C@@H]1CN(C)C(=O)c2cc(NC(=O)NC(C)C)ccc2OC[C@@H](C)N(CCC(F)(F)F)C[C@H]1C ?
Cneo AK release: 4; Ecoli rRNA inh: -4

Results for CN(C)CCCNC(=O)C[C@@H]1CC[C@@H]2[C@@H](COc3ccc(NC(=O)c4ccccc4F)cc3C(=O)N2C)O1 ?
Cneo AK release: -3; Ecoli rRNA inh: 3

Results for O=C1CCC(C(=O)OCC(=O)N2N=C3/C(=C/c4ccccc4)CCCC3C2c2ccccc2)N1 (stereo not drawn) ?
hiPSC survival: -2; DAGLB inh: 0; Cneo AK release: 2; SKN-1 inh: 14; Ecoli rRNA inh: -40; MT1-MMP act inh: 0

From PubChem
